# Laboratory results as given in ChEMBL document CHEMBL1165949, “Dammaranes from Gynostemma pentaphyllum and synthesis of their derivatives as inhibitors of protein tyrosine phosphatase 1B” (Bioorg Med Chem, 2010).
# Experiments:
# [1] = molecular target: T1, Tyrosine-protein phosphatase non-receptor type 1 (Homo sapiens, UniProt P18031); assay: Inhibition of PTP1B by pNPP hydrolase assay
# T1 sequence (P18031 whole entry): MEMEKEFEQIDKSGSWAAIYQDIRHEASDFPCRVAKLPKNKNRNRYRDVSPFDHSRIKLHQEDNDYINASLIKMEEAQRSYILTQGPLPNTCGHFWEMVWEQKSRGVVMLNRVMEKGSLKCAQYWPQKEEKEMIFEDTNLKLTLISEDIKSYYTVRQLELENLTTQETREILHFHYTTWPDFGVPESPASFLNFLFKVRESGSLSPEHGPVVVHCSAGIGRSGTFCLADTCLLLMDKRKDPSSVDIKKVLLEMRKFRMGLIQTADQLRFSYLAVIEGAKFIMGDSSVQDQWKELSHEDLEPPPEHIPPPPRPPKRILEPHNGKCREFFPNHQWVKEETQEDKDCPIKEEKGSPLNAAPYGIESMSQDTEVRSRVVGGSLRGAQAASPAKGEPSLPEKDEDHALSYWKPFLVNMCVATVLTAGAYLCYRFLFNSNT
# Summary of the method: (§1)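 Enzyme activity (PTP1B or TCPTP) was measured by hydrolysis of p-nitrophenyl phosphate (pNPP), with {4-[4-(4-oxalylphenoxymethyl)-benzyloxy]-phenyl}-oxo-acetic acid as the reference inhibitor. IC50 was derived by regression analysis and reported as mean ± SD of three replications.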
# [2] = molecular target: T2, Tyrosine-protein phosphatase non-receptor type 2 (Homo sapiens, UniProt P17706); assay: Inhibition of TCPTP by pNPP hydrolase assay; summary of the method: as §1
# T2 sequence (P17706 whole entry): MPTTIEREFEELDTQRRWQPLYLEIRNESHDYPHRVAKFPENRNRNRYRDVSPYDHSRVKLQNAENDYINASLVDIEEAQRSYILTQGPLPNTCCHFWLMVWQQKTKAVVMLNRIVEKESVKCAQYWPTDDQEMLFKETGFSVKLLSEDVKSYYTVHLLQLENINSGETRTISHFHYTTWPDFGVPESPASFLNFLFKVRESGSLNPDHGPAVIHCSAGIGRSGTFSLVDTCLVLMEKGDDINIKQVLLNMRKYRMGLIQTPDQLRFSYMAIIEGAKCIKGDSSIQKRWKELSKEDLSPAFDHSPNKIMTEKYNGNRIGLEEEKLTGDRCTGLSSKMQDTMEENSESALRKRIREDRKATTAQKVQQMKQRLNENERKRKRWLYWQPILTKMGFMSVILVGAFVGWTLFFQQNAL
# [3] = molecular target: T3, Tyrosine-protein phosphatase non-receptor type 1 (Homo sapiens) (UniProt P18031); assay: Inhibition of PTP1B at 20 uM by pNPP hydrolase assay
# T3 sequence (whole entry): T1 sequence (P18031 whole entry)
# [4] = Selectivity ratio of IC50 for TCPTP to IC50 for PTP1B
# [5] = molecular target: T1, Tyrosine-protein phosphatase non-receptor type 1; assay: Inhibition of PTP1B; summary of the method: as §1
SMILES,IC50 [1] [µM],IC50 [2] [µM],inhibition [3] [%],Ratio IC50 [4],IC50 [5] [µM]
COc1ccc(C(=O)O[C@H]2CC[C@]3(C)[C@H]4CC[C@H]5[C@@H](CC[C@@H]5[C@@]5(O)C[C@@H](C=C(C)C)OC5=O)[C@]4(C)CC[C@H]3C2(C)C)cc1,2.61,3.9,–,–,–
COc1ccc(CNC2CC[C@]3(C)[C@H]4CC[C@H]5[C@@H](CC[C@@H]5[C@@]5(O)C[C@@H](C=C(C)C)OC5=O)[C@]4(C)CC[C@H]3C2(C)C)cc1 (some centres undefined),–,–,24,–,–
COc1ccccc1C(=O)O[C@H]1CC[C@]2(C)[C@H]3CC[C@H]4[C@@H](CC[C@@H]4[C@@]4(O)C[C@@H](C=C(C)C)OC4=O)[C@]3(C)CC[C@H]2C1(C)C,1.9,4.05,–,–,–
CC(C)=C[C@@H]1C[C@](O)([C@H]2CC[C@@H]3[C@@H]2CC[C@H]2[C@@]3(C)CC[C@H]3C(C)(C)C(=O)CC[C@]23C)C(=O)O1,13.1,34.1,–,–,–
CC(C)=C[C@@H]1C[C@](O)([C@H]2CC[C@@H]3[C@@H]2CC[C@H]2[C@@]3(C)CC[C@H]3C(C)(C)[C@@H](OC(=O)c4ccccn4)CC[C@]23C)C(=O)O1,2.36,5.14,–,–,–
CC(=O)O[C@H]1CC[C@]2(C)[C@H]3CC[C@H]4[C@@H](CC[C@@H]4[C@@]4(O)C[C@@H](C=C(C)C)OC4=O)[C@]3(C)CC[C@H]2C1(C)C,12.7,–,–,–,–
CC(C)=C[C@@H]1C[C@](O)([C@H]2CC[C@@H]3[C@@H]2CC[C@H]2[C@@]3(C)CC[C@H]3C(C)(C)C(NCc4cc(F)cc(F)c4)CC[C@]23C)C(=O)O1 (some centres undefined),11.6,–,–,–,–
CC(C)=C[C@@H]1C[C@](O)([C@H]2CC[C@@H]3[C@@H]2CC[C@H]2[C@@]3(C)CC[C@H]3C(C)(C)[C@@H](OC(=O)c4ccc(C(=O)O)cc4)CC[C@]23C)C(=O)O1,0.27,0.97,–,–,–
CCC(=O)[C@H]1CC[C@]2(C)[C@H]3CC[C@H]4[C@@H](CC[C@@H]4[C@@]4(O)C[C@@H](C=C(C)C)OC4=O)[C@]3(C)CC[C@H]2C1(C)C,4.6,14.7,–,–,–
CC(C)=C[C@@H]1C[C@](O)([C@H]2CC[C@@H]3[C@@H]2CC[C@H]2[C@@]3(C)CC[C@H]3C(C)(C)[C@@H](OC(=O)c4ccccc4[N+](=O)[O-])CC[C@]23C)C(=O)O1,1.96,3.38,–,–,–
CC(C)=C[C@@H]1C[C@](O)([C@H]2CC[C@@H]3[C@@H]2CC[C@H]2[C@@]3(C)CC[C@H]3C(C)(C)[C@@H](OC(=O)c4ccc([N+](=O)[O-])cc4)CC[C@]23C)C(=O)O1,1.42,5.1,–,–,–
CC(C)=C[C@@H]1C[C@](O)([C@H]2CC[C@@H]3[C@@H]2CC[C@H]2[C@@]3(C)CC[C@H]3C(C)(C)[C@@H](OC(=O)c4ccc(C(=O)O)c([N+](=O)[O-])c4)CC[C@]23C)C(=O)O1,0.5,1.22,–,–,–
CC(C)=C[C@@H]1C[C@](O)([C@H]2CC[C@@H]3[C@@H]2CC[C@H]2[C@@]3(C)CC[C@H]3C(C)(C)[C@@H](OC(=O)c4cccc(C(=O)O)c4)CC[C@]23C)C(=O)O1,0.33,1.62,–,4.9,–
CC(C)=C[C@@H]1C[C@](O)([C@H]2CC[C@@H]3[C@@H]2CC[C@H]2[C@@]3(C)CC[C@H]3C(C)(C)C(NCc4ccc([N+](=O)[O-])cc4)CC[C@]23C)C(=O)O1 (some centres undefined),6.58,–,–,–,–
CC(C)=C[C@@H]1C[C@](O)([C@H]2CC[C@@H]3[C@@H]2CC[C@H]2[C@@]3(C)CC[C@H]3C(C)(C)[C@@H](OC(=O)c4ccc([N+](=O)[O-])cc4[N+](=O)[O-])CC[C@]23C)C(=O)O1,1.62,2.87,–,–,–
COc1cccc(C(=O)O[C@H]2CC[C@]3(C)[C@H]4CC[C@H]5[C@@H](CC[C@@H]5[C@@]5(O)C[C@@H](C=C(C)C)OC5=O)[C@]4(C)CC[C@H]3C2(C)C)c1,2.08,12,–,–,–
CC(C)=C[C@@H]1C[C@](O)([C@H]2CC[C@@H]3[C@@H]2CC[C@H]2[C@@]3(C)CC[C@H]3C(C)(C)[C@@H](OC(=O)c4cccc([N+](=O)[O-])c4)CC[C@]23C)C(=O)O1,1.7,2.26,–,–,–
CC(C)=C[C@@H]1C[C@](O)([C@H]2CC[C@@H]3[C@@H]2CC[C@H]2[C@@]3(C)CC[C@H]3C(C)(C)[C@@H](O)CC[C@]23C)C(=O)O1,11.3,–,–,–,15.7
CC(C)=C[C@@H]1C[C@](O)([C@H]2CC[C@@H]3[C@@H]2CC[C@H]2[C@@]3(C)CC[C@H]3C(C)(C)[C@@H](C(=O)c4ccccc4)CC[C@]23C)C(=O)O1,2.75,4.15,–,–,–
CC(C)=C[C@H]1C[C@@](O)([C@H]2CC[C@@H]3[C@@H]2CC[C@H]2[C@@]3(C)CC[C@H]3C(C)(C)[C@@H](O)CC[C@]23C)C(=O)O1,9.6,–,–,–,5.3
CCCCC(=O)[C@H]1CC[C@]2(C)[C@H]3CC[C@H]4[C@@H](CC[C@@H]4[C@@]4(O)C[C@@H](C=C(C)C)OC4=O)[C@]3(C)CC[C@H]2C1(C)C,4.14,11.8,–,–,–
